LANA-H2A inh: blocks KSHV LANA binding to histone H2A/H2B; cell-free LANA-H2A/H2B peptide, fluorescence polarization; inhibition, % (test concentration not listed); 0.6% of 320,000 active; in the data active = inhibition mostly above about 10%, no sharp cut-off; inactive = mostly below about 6.7%
RanGTP-Imp inh: inhibitors of RanGTP-importin-beta interaction, primary screen, biochemical, FRET, CFP-Ran, YFP-importin-beta, homogeneous; 1.1% of 300,000 active; cell-free CFP-Ran/YFP-importin-beta FRET ratio; inhibition, % (concentration not given with the values);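 active = more than half of the replicate wells show a fall in the fluorescence ratio signal beyond about 16%, limit read from the data, passing the limit was not always enough; inconclusive = exactly half of the replicate wells pass the set limit; inactive = fewer than half of replicates pass the limit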
MEX-5 binding: C. elegans MEX-5 TCR-2 RNA binding activity. Q9XUB2. MEX-5/FITC-TCR2 RNA binding, fluorescence polarization; active compounds read low. activity score (negative = inhibition of binding), % at 10 µM. 0.38% of 300,000 active;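 active = inhibition past about -25% in most replicates, and total fluorescence under double the plate's negative control median, limit read from the data; inconclusive = replicates evenly split on the limit, or fluorescence at least double controls; inactive = too little inhibition in most replicates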
Runt-SMMHC FRET: blocks binding of human RUNX1 Runt domain to CBFb-SMMHC | Q01196+Q13951 | Cerulean-Runt/Venus-CBFb-SMMHC FRET ratio 530/480, 1 h | inhibition, % at 20 µM | 0.74% of 220,000 active;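 active = mean inhibition across duplicate retests at 20 µM reaching about 50%, limit read from the data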;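 note: inhibitors lower the FRET ratio by blocking Runt binding to CBFb-SMMHC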
Target sequence (Q01196 whole entry, looked up, the tested form may be a part): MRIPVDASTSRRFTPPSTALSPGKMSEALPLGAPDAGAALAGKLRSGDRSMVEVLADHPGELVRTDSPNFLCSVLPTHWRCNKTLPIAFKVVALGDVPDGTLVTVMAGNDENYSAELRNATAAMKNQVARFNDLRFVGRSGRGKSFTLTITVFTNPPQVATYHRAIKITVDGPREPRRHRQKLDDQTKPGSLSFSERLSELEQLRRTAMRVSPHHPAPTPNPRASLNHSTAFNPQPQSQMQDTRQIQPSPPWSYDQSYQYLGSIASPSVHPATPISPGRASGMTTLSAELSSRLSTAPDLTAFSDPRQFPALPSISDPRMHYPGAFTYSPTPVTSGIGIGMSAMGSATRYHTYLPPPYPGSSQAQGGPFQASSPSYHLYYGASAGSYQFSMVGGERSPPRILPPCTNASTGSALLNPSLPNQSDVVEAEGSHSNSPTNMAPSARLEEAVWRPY
Target sequence (Q13951 whole entry, looked up, the tested form may be a part): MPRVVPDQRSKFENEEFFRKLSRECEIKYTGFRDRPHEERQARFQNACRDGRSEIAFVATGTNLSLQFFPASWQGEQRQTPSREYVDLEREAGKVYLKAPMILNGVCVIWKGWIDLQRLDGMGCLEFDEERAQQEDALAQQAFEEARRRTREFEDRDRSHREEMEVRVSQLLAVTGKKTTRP
EBV gp42 block: inhibitors of Epstein-Barr virus glycoprotein 42; Fluorescence polarization binding assay, mP read-out; inhibition, % (tested at 21.74 µM); 0.42% of 220,000 active; AID 1085; in the data active = inhibition above about 50%
Runt-CBFb FRET: blocks binding of human RUNX1 Runt domain to CBFb | inhibition, % at 20 µM | Cerulean-Runt/Venus-CBFb FRET ratio 530/480, 1 h | Q01196+Q13951 | 0.46% of 220,000 active;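 active = inhibition over about 50% at 20 µM in the single-dose screen, limit read from the data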
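test system = Cerulean-tagged RUNX1 Runt domain (FRET donor) fusion protein | reagent = Venus-CBFb binding partner, 100 nM | incubation = protein complex preformed 1 h, compound exposure 1 h, room temperature, dark | detection = FRET fluorescence | read-out basis = loss of energy transfer signal | controls = 5 µM unlabeled CBFb as full-inhibition high control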
Runt-CBFb TRFRET: Runt-CBFb binding inhibition; shares compounds with Runt-CBFb FRET; TR-FRET RUNX1 Runt domain-CBFb binding; inhibition, % at 20 µM; 20% of 480 active; in the data active = inhibition above about 40%
Numbers stand for hits; . = inactive; ? = inconclusive; / = no result given. The list is not random: actives were taken first. Their share in the collection is about 2.4%.

SMILES	LANA-H2A inh	RanGTP-Imp inh	MEX-5 binding	Runt-SMMHC FRET	EBV gp42 block	Runt-CBFb FRET	Runt-CBFb TRFRET
O=C(c1cccc(S(=O)(=O)N2CCOCC2)c1)N1CCN(S(=O)(=O)c2cccs2)CC1	.	.	.	.	.	.	/
CC(=O)N(c1ccc2oc(=O)sc2c1)S(=O)(=O)c1ccccc1	.	.	.	.	.	60	.
CN(C)S(=O)(=O)c1ccc(=S)[nH]c1	.	.	.	.	.	50.3	.
CC(=O)N(CN1C(=O)c2ccccc2C1=O)c1cccc(C)c1	.	.	.	.	.	.	/
Cc1ccc(/C=C2/NC(=O)N(Cc3ccccc3)C2=O)o1	.	.	.	.	.	.	/
Cc1cccc(/C=N/NC(=O)Cn2nccc2C)n1	.	.	.	.	.	.	/
CN(C)C(=O)Nc1ccccc1	.	.	.	.	.	.	/
COc1ccccc1C1C=C(c2ccc(Cl)cc2)Nc2nc(N3C(=O)CCC3=O)nn21 (configuration not stated)	.	/	/	.	.	.	/
Cc1ccc(C)c(NC(=O)CN(C)C(=O)c2ccccc2Cc2ccccc2)c1	.	?	.	/	/	/	/
CNC(=O)/C(C#N)=C/c1c(N(Cc2ccccc2)Cc2ccccc2)nc2ccccn2c1=O	/	.	.	89.5	.	62.6	.
CCN(C(=O)c1ccc2c(=O)n3c(nc2c1)CCCCC3)c1ccc(F)cc1	.	.	.	/	/	/	/
COc1ccc(-n2c(N)c(C(=O)NCc3ccco3)sc2=S)cc1	.	.	.	.	.	.	/
CCC1(C)Cc2c(sc3[nH]c(=S)[nH]c(=S)c23)CO1 (configuration not stated)	.	.	.	/	/	/	/
Cc1ccc(C2OC34CCCCCC3C(C#N)(C(=N)O4)C2(C#N)C#N)cc1 (configuration not stated)	.	34	.	99	.	52	.
CCCCC1CN2CCc3c([nH]c4ccccc34)C2(C)C1 (configuration not stated)	.	.	.	/	/	/	/
COc1ccc(OC)c(S(=O)(=O)N(C(C)=O)c2ccc3oc(=O)sc3c2)c1	.	.	.	/	.	67	.
Cc1c(NS(=O)(=O)c2cccs2)cccc1-c1nc2cccnc2s1	.	.	.	.	.	.	/
O=C(C[n+]1ccc(Cc2ccccc2)cc1)Nc1ccccc1	.	.	.	.	.	.	/
CCOC(=O)c1cnc2ccc(Cl)cc2c1NCCN(C)C	.	?	.	.	.	64	.
C=C1[C@@H](OC(C)=O)CC[C@]2(C)[C@@H]1C[C@@H]1C[C@H](OC(C)=O)C(C)=C([C@@H](OC(C)=O)[C@@H]2OC(C)=O)C1(C)C	.	?	.	.	.	.	/
C=CCN1CCN(C(CCC)c2nnnn2Cc2ccco2)CC1 (configuration not stated)	.	.	.	.	.	.	/
O=C(NCCCO)C(=O)Nc1cc2c3c(c1)CCN3C(=O)CC2	.	.	.	/	/	/	/
COC(=O)C(=C/C(C)=C/c1cccs1)C(=O)OC	.	.	.	.	.	.	/
S=C1Cc2ccccc2N1	/	.	.	.	.	50.6	.
CC(C)CN(C(=O)COC(=O)CSc1ccccc1)c1c(N)n(Cc2ccccc2)c(=O)[nH]c1=O	.	.	.	/	/	/	/
SMILES	LANA-H2A inh	RanGTP-Imp inh	MEX-5 binding	Runt-SMMHC FRET	EBV gp42 block	Runt-CBFb FRET	Runt-CBFb TRFRET
c1coc(-c2nc(-c3ccco3)c(-c3ccco3)nc2-c2ccco2)c1	.	59.6	.	.	63.1	51.1	.
CCN(CC)S(=O)(=O)c1ccc(OC)c(NS(=O)(=O)c2ccc(F)cc2)c1	.	.	.	.	.	50	.
CCOC(=O)C1=C(C)OC(N)=C(C#N)C1c1ccccc1 (configuration not stated)	.	.	.	.	.	.	/
CCNc1ccc2c(Cl)cc(=O)oc2c1	.	36.4	.	95.3	.	54.6	.
CCCC(C)c1nnc(NC(=O)c2cc(C(=O)OC)cc([N+](=O)[O-])c2)s1 (configuration not stated)	.	.	.	.	.	53	.
COc1ccc(C(=O)Nc2nnc(SCC(=O)NCc3ccco3)s2)cc1OC	.	.	.	/	/	/	/
O=c1/c(=C/c2cn(-c3ccccc3)nc2-c2ccc(F)cc2)sc2nc3ccccc3n12	/	/	/	.	.	.	/
CCn1c(O)c(/C=N/NC(=O)c2ccncc2)c(=O)n(CC)c1=S	/	.	.	63	.	59	.
Oc1ccc2ccccc2c1C=NCc1ccccc1	.	.	.	.	.	119	.
COc1ccc(S(=O)(=O)N(C(=O)C(C)C)c2ccc3oc(=O)sc3c2)cc1	.	.	.	56	.	53	.
CCN(C(=O)CSc1nc2ccc([N+](=O)[O-])cc2s1)C1CCS(=O)(=O)C1 (configuration not stated)	.	.	.	.	.	.	/
CCCCN(C(=S)Nc1ccc(F)cc1)c1c(N)n(CCC)c(=O)[nH]c1=O	.	.	.	.	.	.	/
O=C(O)c1ccccc1SC1CC(=O)N(c2cccc3ccccc23)C1=O (configuration not stated)	/	/	/	.	.	53	47
COC(C[C@@H]1O[C@H]1[C@H](O)[C@@H](C)OCc1ccccc1)OC	.	.	.	/	/	/	/
CCCCc1cc(=O)oc2c(CN(CC)CC)c(O)c(Cl)cc12	.	?	.	150.2	.	74.9	.
COC(=O)c1sc2cc(=O)n(-c3cccc(C(F)(F)F)c3)nc2c1O	.	.	.	.	.	.	/
O=C1CCCC2=C1C(c1ccc(O)c(O)c1)c1c(ccc3ncccc13)N2 (configuration not stated)	.	.	.	.	.	51.1	44.1
Cc1ccc(C(CC(=O)O)Nc2nc(N3CCOCC3)nc(N3CCOCC3)n2)cc1 (configuration not stated)	.	.	.	.	.	.	/
NC(=O)c1c(N)sc2c1CCCC2	.	.	.	.	.	.	/
CCC1(C)Cc2c(sc3[nH]c(=O)[nH]c(=O)c23)CS1 (configuration not stated)	.	.	.	/	.	57	.
C=CCSC1=N/C(=C\c2ccc(C(=O)O)cc2)C(=O)S1	.	.	.	.	.	.	/
O=C(CN1CCN(c2ccccc2)CC1)Nc1cccc(C(F)(F)F)c1	.	.	.	.	.	59	.
COc1cccc(CNC(=O)Cn2ccc3cc(S(=O)(=O)N4CCCCCC4)ccc32)c1	.	.	.	/	/	/	/
CCCn1nc(NC(=O)c2cccs2)c2cc3cccc(C)c3nc21	.	95	.	85	.	64	.
Cc1cccc(NS(=O)(=O)c2ccc(C(=O)NCC(c3ccco3)N(C)C)cc2)c1C (configuration not stated)	.	.	.	/	/	/	/
O=C(Oc1cc2oc(=O)c3c(c2cc1Cl)CCCC3)c1ccco1	.	.	/	120	.	68	.
CC(C)C(C)(C#N)NC(=O)CSc1nnc(-c2ccncc2)n1Cc1ccccc1 (configuration not stated)	.	.	.	.	.	56	.
S=c1[nH]nc(-c2cc3c(s2)-c2ccccc2CC3)o1	.	17.3	.	70.2	.	56.9	.
O=C(Cn1c(=O)oc2ccccc21)Nc1nc(-c2ccccc2)cs1	.	.	.	.	.	.	/
